Test results taken from ChEMBL document CHEMBL1926565, “Synthesis, antiproliferative activities and telomerase inhibition evaluation of novel asymmetrical 1,2-disubstituted amidoanthraquinone derivatives” (Eur J Med Chem, 2012).

How the values were obtained:
[1] = test system: OVCAR-8; test: Cytotoxicity against human OVCAR8 cells assessed as cellular growth at 10 uM; assay type: functional
Outline: (§1)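 Single-dose screen run by the NCI across its 60-human-tumour-cell-line panel; growth recorded for each cell line.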

[2] = test system: SN12C; test: Cytotoxicity against human SN12C cells assessed as cellular growth at 10 uM; assay type: functional
[3] = test system: UO-31; test: Cytotoxicity against human UO31 cells assessed as cellular growth at 10 uM; assay type: functional
[4] = test system: DU-145; test: Cytotoxicity against human DU145 cells assessed as cellular growth at 10 uM; assay type: functional; outline: as §1
[5] = test system: T47D; test: Cytotoxicity against human T47D cells assessed as cellular growth at 10 uM; assay type: functional
[6] = test system: SR; test: Anticancer activity against human SR cells; assay type: functional
Outline: (§2)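 NCI 60-human-tumour-cell-line panel. Selected analogues were first run at one dose, then some were carried into multi-dose testing. GI50 (50% growth inhibition), TGI (total growth inhibition) and LC50 (50% cell kill) were read as values interpolated where the dose–response curves cross these levels.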

[7] = test system: K562; test: Anticancer activity against human K562 cells; assay type: functional; outline: as §2
[8] = test system: PC-3; test: Cytotoxicity against human PC3 cells after 48 hrs by SRB assay; assay type: functional, cell-based; details: PC-3, 48 h
Outline: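 PC-3 cells grown in RPMI1640 with 10% FBS at 37 °C, 5% CO₂. Seeded in medium with 5% FBS; after 24 h, one plate fixed with 10% TCA as T₀. Compound or 0.1% DMSO vehicle added for 48 h, then TCA fixation and 0.4% SRB in 1% acetic acid. Dye solubilized in 10 mM Trizma base, absorbance read at 515 nm. IC50 is the concentration giving 50% reduction of the protein gain in controls.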

[9] = test system: RPMI-8226; test: Anticancer activity against human RPMI8226 cells; assay type: functional; outline: as §2
[10] = test system: NCI-H23; test: Anticancer activity against human NCI-H23 cells; assay type: functional; outline: as §2
[11] = test system: NCI-H322M; test: Anticancer activity against human NCI-H322M cells; assay type: functional; outline: as §2
[12] = test system: NCI-H522; test: Anticancer activity against human NCI-H522 cells; assay type: functional; outline: as §2
[13] = test system: COLO 205; test: Anticancer activity against human COLO205 cells; assay type: functional; outline: as §2
[14] = test system: HCT-15; test: Anticancer activity against human HCT15 cells; assay type: functional; outline: as §2
[15] = test system: HT-29; test: Anticancer activity against human HT-29 cells; assay type: functional; details: read-out: LC50 (the source's name); outline: as §2
[16] = test system: SF-268; test: Anticancer activity against human SF268 cells; assay type: functional; details: read-out: LC50 (the source's name); outline: as §2
[17] = test system: SF-295; test: Anticancer activity against human SF295 cells; assay type: functional; details: read-out: LC50 (the source's name); outline: as §2
[18] = test system: LOX IMVI; test: Anticancer activity against human LOXIMVI cells; assay type: functional; outline: as §2
[19] = test system: Malme-3M; test: Anticancer activity against human MALME-3M cells; assay type: functional
Outline: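 Tested by the NCI in its 60-human-tumour-cell-line panel. Dose-response curves were run, and GI₅₀ (50% growth inhibition), TGI (total growth inhibition) and LC₅₀ (50% cell killing) were read as interpolated concentrations where the curves cross those levels.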

[20] = test system: M14; test: Anticancer activity against human M14 cells; assay type: functional; outline: as §2
[21] = test system: SK-MEL-2; test: Anticancer activity against human SK-MEL-2 cells; assay type: functional; outline: as §2
[22] = test system: SK-MEL-28; test: Anticancer activity against human SK-MEL-28 cells; assay type: functional; outline: as §2
[23] = test system: SK-MEL-5; test: Anticancer activity against human SK-MEL-5 cells; assay type: functional; outline: as §2
[24] = read-out: LC50 (the source's name)

SMILES: Cc1ccc(C(=O)Nc2c(NC(=O)CCl)ccc3c2C(=O)c2ccccc2C3=O)cc1
- Activity [1]: 8.72%
- Activity [2]: -81.02%
- Activity [3]: 42.91%
- Activity [4]: -97.56%
- Activity [5]: -49.46%
- GI50 [6]: 1.59 µM
- LC50 [6]: > 50 µM
- TGI [6]: > 50 µM
- GI50 [7]: 1.87 µM
- LC50 (50% net cell kill) [7]: > 50 µM
- TGI [7]: 4.04 µM
- IC50 [8]: 3.87 µM
- GI50 [9]: 1.35 µM
- LC50 (50% cell kill) [9]: > 50 µM
- TGI [9]: > 50 µM
- GI50 [10]: 1.78 µM
- LC50 (50% cell kill) [10]: 31.4 µM
- TGI [10]: 8.28 µM
- GI50 [11]: 3.76 µM
- LC50 (50% cell kill) [11]: 45.4 µM
- TGI [11]: 13.7 µM
- GI50 [12]: 0.88 µM
- TGI [12]: 2.03 µM
- GI50 [13]: 2.95 µM
- LC50 [13]: 23.7 µM
- TGI [13]: 9.65 µM
- LC50 [14]: 28.4 µM
- CC50 [15]: > 50 µM
- CC50 [16]: > 50 µM
- CC50 [17]: 42.2 µM
- GI50 [18]: 0.78 µM
- TGI [18]: 1.84 µM
- CC50 [18, 24]: 4.29 µM
- GI50 [19]: 5.89 µM
- TGI [19]: 15.6 µM
- CC50 [19, 24]: 41.1 µM
- GI50 [20]: 4.72 µM
- TGI [20]: 12.4 µM
- CC50 [20, 24]: 31.4 µM
- GI50 [21]: 1.34 µM
- TGI [21]: 4.4 µM
- CC50 [21, 24]: > 50 µM
- GI50 [22]: 7.63 µM
- TGI [22]: 15.2 µM
- CC50 [22, 24]: 30.1 µM
- GI50 [23]: 0.83 µM
- TGI [23]: 1.53 µM
- CC50 [23, 24]: 2.83 µM
